Test results as given in ChEMBL document CHEMBL1914320, “C4-alkylthiols with activity against Moraxella catarrhalis and Mycobacterium tuberculosis” (Bioorg Med Chem, 2011).
Values after ≈ are worked out from the molar mass of the structure shown. Active and inactive are the calls of the source. No cut-off for these calls is given here.

Assays:
[1] = tested on: Escherichia coli; assay: Antibacterial activity against non-beta-lactamase producing Escherichia coli ATCC 25922 after 48 hrs by microdilution broth method; assay type: functional, organism-based
In short: (§1)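 Broth microdilution followed CLSI guidelines. Compound was dissolved in 95% ethanol, diluted at least 10-fold into Mueller-Hinton broth, then serially two-fold diluted from 500 to 15.6 μg/mL. Actively growing culture was added at 5 × 10^5 cells/mL. Plates ran 48 h at 37 °C, scored for visible growth at 24 and 48 h. MIC was the lowest concentration without growth. For MBC, 10 μL from each clear well was plated on MH agar. Controls were ethanol and penicillin. Triplicate.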

[2] = tested on: Moraxella catarrhalis; assay: Antibacterial activity against beta-lactamase producing Moraxella catarrhalis isolate 4 at 10 ug/disc after overnight incubation by disc diffusion assay; assay type: functional; conditions: for zone of inhibition at 10 µg/disc: read-out: IZ
In short: (§2)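 Isolates were held at −80 °C. Five colonies were suspended in Mueller-Hinton broth to a 0.5 McFarland density and swabbed onto MH agar. Discs carried 10 μg compound, applied in methanol and dried at room temperature. Plates were incubated overnight at 37 °C, and the zone of inhibition was measured in mm from the disc edge. Controls were methanol-only and penicillin discs. Run blinded, in triplicate.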

[3] = tested on: Moraxella catarrhalis; assay: Antibacterial activity against beta-lactamase producing Moraxella catarrhalis isolate 6 at 10 ug/disc after overnight incubation by disc diffusion assay in presence of 1 mol equiv of glutathione; assay type: functional; conditions: for zone of inhibition at 10 µg/disc: read-out: IZ
[4] = tested on: Moraxella catarrhalis; assay: Antibacterial activity against beta-lactamase producing Moraxella catarrhalis isolate 2 at 10 ug/disc after overnight incubation by disc diffusion assay in presence of 1 mol equiv of glutathione; assay type: functional; conditions: for zone of inhibition at 10 µg/disc: read-out: IZ
[5] = tested on: Enterococcus faecalis; assay: Antibacterial activity against non-beta-lactamase producing Enterococcus faecalis ATCC 29212 at 10 ug/disc after overnight incubation by disc diffusion assay; assay type: functional, organism-based; in short: as §2
[6] = tested on: Moraxella catarrhalis; assay: Antibacterial activity against beta-lactamase producing Moraxella catarrhalis isolate 1 at 10 ug/disc after overnight incubation by disc diffusion assay; assay type: functional; in short: as §2
[7] = tested on: Moraxella catarrhalis; assay: Antibacterial activity against beta-lactamase producing Moraxella catarrhalis isolate 2 at 10 ug/disc after overnight incubation by disc diffusion assay; assay type: functional; conditions: for zone of inhibition at 10 µg/disc: read-out: IZ; in short: as §2
[8] = tested on: Staphylococcus aureus; assay: Antibacterial activity against non-beta-lactamase producing Staphylococcus aureus ATCC 25923 after 48 hrs by microdilution broth method; assay type: functional, organism-based; in short: as §1
[9] = tested on: Moraxella catarrhalis; assay: Antibacterial activity against beta-lactamase producing Moraxella catarrhalis isolate 6 at 10 ug/disc after overnight incubation by disc diffusion assay; assay type: functional; conditions: for zone of inhibition at 10 µg/disc: read-out: IZ; in short: as §2
[10] = tested on: Pseudomonas aeruginosa; assay: Antibacterial activity against non-beta-lactamase producing Pseudomonas aeruginosa ATCC 27853 at 10 ug/disc after overnight incubation by disc diffusion assay; assay type: functional, organism-based; in short: as §2
[11] = tested on: Moraxella catarrhalis; assay: Antibacterial activity against beta-lactamase producing Moraxella catarrhalis isolate 3 at 10 ug/disc after overnight incubation by disc diffusion assay in presence of 1 mol equiv of glutathione; assay type: functional; conditions: for zone of inhibition at 10 µg/disc: read-out: IZ
[12] = tested on: Moraxella catarrhalis; assay: Antibacterial activity against beta-lactamase producing Moraxella catarrhalis isolate 5 at 10 ug/disc after overnight incubation by disc diffusion assay; assay type: functional; conditions: for zone of inhibition at 10 µg/disc: read-out: IZ; in short: as §2
[13] = tested on: Moraxella catarrhalis; assay: Antibacterial activity against beta-lactamase producing Moraxella catarrhalis isolate 5 at 10 ug/disc after overnight incubation by disc diffusion assay in presence of 1 mol equiv of glutathione; assay type: functional; conditions: for zone of inhibition at 10 µg/disc: read-out: IZ
[14] = tested on: Moraxella catarrhalis; assay: Antibacterial activity against beta-lactamase producing Moraxella catarrhalis isolate 1 at 10 ug/disc after overnight incubation by disc diffusion assay in presence of 1 mol equiv of glutathione; assay type: functional
[15] = tested on: Moraxella catarrhalis; assay: Antibacterial activity against beta-lactamase producing Moraxella catarrhalis isolate 3 at 10 ug/disc after overnight incubation by disc diffusion assay; assay type: functional; conditions: for zone of inhibition at 10 µg/disc: read-out: IZ; in short: as §2
[16] = tested on: Enterococcus faecalis; assay: Antibacterial activity against non-beta-lactamase producing Enterococcus faecalis ATCC 29212 after 48 hrs by microdilution broth method; assay type: functional, organism-based; in short: as §1
[17] = tested on: Pseudomonas aeruginosa; assay: Antibacterial activity against non-beta-lactamase producing Pseudomonas aeruginosa ATCC 27853 after 48 hrs by microdilution broth method; assay type: functional, organism-based; in short: as §1
[18] = tested on: Escherichia coli; assay: Antibacterial activity against non-beta-lactamase producing Escherichia coli ATCC 25922 at 10 ug/disc after overnight incubation by disc diffusion assay; assay type: functional, organism-based; in short: as §2
[19] = tested on: Moraxella catarrhalis; assay: Antibacterial activity against beta-lactamase producing Moraxella catarrhalis isolate 4 at 10 ug/disc after overnight incubation by disc diffusion assay in presence of 1 mol equiv of glutathione; assay type: functional; conditions: read-out: IZ
[20] = tested on: Staphylococcus aureus; assay: Antibacterial activity against non-beta-lactamase producing Staphylococcus aureus ATCC 25923 at 10 ug/disc after overnight incubation by disc diffusion assay; assay type: functional, organism-based; in short: as §2
[21] = tested on: Moraxella catarrhalis; assay: Antibacterial activity against beta-lactamase producing Moraxella catarrhalis isolate 4 after 48 hrs incubation by microdilution broth method; assay type: functional; conditions: isolate 4, 48 h; in short: as §1
[22] = tested on: Mycobacterium tuberculosis; assay: Antimycobacterial activity against wild type Mycobacterium tuberculosis H37Rv by Alamar blue assay; assay type: functional
[23] = tested on: Moraxella catarrhalis; assay: Antibacterial activity against beta-lactamase producing Moraxella catarrhalis isolate 2 after 48 hrs incubation by microdilution broth method; assay type: functional; conditions: isolate 2, 48 h; in short: as §1
[24] = tested on: Moraxella catarrhalis; assay: Antibacterial activity against beta-lactamase producing Moraxella catarrhalis isolate 3 after 48 hrs incubation by microdilution broth method; assay type: functional; conditions: isolate 3, 48 h; in short: as §1
[25] = tested on: Moraxella catarrhalis; assay: Antibacterial activity against beta-lactamase producing Moraxella catarrhalis isolate 5 after 48 hrs incubation by microdilution broth method; assay type: functional; conditions: isolate 5, 48 h; in short: as §1
[26] = tested on: Moraxella catarrhalis; assay: Antibacterial activity against beta-lactamase producing Moraxella catarrhalis isolate 6 after 48 hrs incubation by microdilution broth method; assay type: functional; conditions: isolate 6, 48 h; in short: as §1
[27] = tested on: Moraxella catarrhalis; assay: Antibacterial activity against beta-lactamase producing Moraxella catarrhalis isolate 1 after 48 hrs incubation by microdilution broth method; assay type: functional; conditions: isolate 1, 48 h; in short: as §1
[28] = tested on: Mycobacterium tuberculosis; assay: Antimycobacterial activity against wild type Mycobacterium tuberculosis H37Rv at 200 ug/ml by Alamar blue assay; assay type: functional, organism-based
[29] = tested on: Moraxella catarrhalis; assay: Antibacterial activity against beta-lactamase producing Moraxella catarrhalis isolate 5 at 500 ug/ml after overnight incubation by disc diffusion assay; assay type: functional, organism-based
[30] = tested on: Moraxella catarrhalis; assay: Antibacterial activity against beta-lactamase producing Moraxella catarrhalis isolate 3 at 500 ug/ml after overnight incubation by disc diffusion assay; assay type: functional, organism-based
[31] = tested on: Moraxella catarrhalis; assay: Antibacterial activity against beta-lactamase producing Moraxella catarrhalis isolate 6 at 500 ug/ml after overnight incubation by disc diffusion assay; assay type: functional, organism-based
[32] = tested on: Moraxella catarrhalis; assay: Antibacterial activity against beta-lactamase producing Moraxella catarrhalis isolate 4 at 500 ug/ml after overnight incubation by disc diffusion assay; assay type: functional, organism-based
[33] = tested on: Moraxella catarrhalis; assay: Antibacterial activity against beta-lactamase producing Moraxella catarrhalis isolate 2 at 500 ug/ml after overnight incubation by disc diffusion assay; assay type: functional, organism-based

| SMILES | Activity [1] | zone of inhibition at 10 µg/disc [2] [mm] | zone of inhibition at 10 µg/disc [3] [mm] | zone of inhibition at 10 µg/disc [4] [mm] | Activity [5] | inhibition zone (IZ) [6] | Activity [8] | Activity [10] | Activity [16] | Activity [17] | Activity [18] | zone of inhibition at 10 µg/disc [19] [mm] | Activity [20] | MBC [21] [µg/mL] | MBC [22] [µg/mL] | MBC [23] [µg/mL] | MBC [24] [µg/mL] | MBC [25] [µg/mL] | MBC [26] [µg/mL] | MBC [27] [µg/mL] | further results |
| --- | --- | --- | --- | --- | --- | --- | --- | --- | --- | --- | --- | --- | --- | --- | --- | --- | --- | --- | --- | --- | --- |
| CC(=O)SC1CC(=O)N1S(=O)(=O)O (racemic) | inactive | 12 | 12 | 11 | inactive | inactive | inactive | inactive | inactive | inactive | inactive | 14 | inactive |  |  |  |  |  |  |  | zone of inhibition at 10 µg/disc [7]: 12 mm; zone of inhibition at 10 µg/disc [9]: 11 mm; zone of inhibition at 10 µg/disc [11]: 12 mm; zone of inhibition at 10 µg/disc [12]: 17 mm; zone of inhibition at 10 µg/disc [13]: 18 mm; inhibition zone (IZ) [14]: inactive; zone of inhibition at 10 µg/disc [15]: 17 mm |
| O=C1CC(Sc2ccc(O)cc2)N1 (racemic) | inactive |  |  |  | inactive |  | inactive | inactive | inactive | inactive | inactive |  | inactive | < 15.6 | > 200 | < 15.6 | < 15.6 | < 15.6 | < 15.6 | > 500 |  |
| O=C1CC(Sc2cccs2)N1 (racemic) | inactive |  |  |  | inactive | inactive | inactive | inactive | inactive | inactive | inactive |  | inactive | 500 (≈ 2700 µM) | 100 (≈ 540 µM) | > 500 | 500 (≈ 2700 µM) | 500 (≈ 2700 µM) | > 500 | > 500 | inhibition zone (IZ) [2]: inactive; inhibition zone (IZ) [7]: inactive; inhibition zone (IZ) [12]: inactive; inhibition zone (IZ) [15]: inactive |
| Nc1ccc(SC2CC(=O)N2S(=O)(=O)O)cc1 (racemic) | inactive | 8 |  |  | inactive | inactive | inactive | inactive | inactive | inactive | inactive | 8 | inactive |  |  |  |  |  |  |  | antimycobacterial activity (active/not active) [28]: Active; inhibition zone (IZ) [3]: inactive; inhibition zone (IZ) [4]: inactive; inhibition zone (IZ) [7]: inactive; antibacterial activity (active/not active) [29]: Active; inhibition zone (IZ) [9]: inactive; antibacterial activity (active/not active) [30]: Active; inhibition zone (IZ) [11]: inactive; antibacterial activity (active/not active) [31]: Active; antibacterial activity (active/not active) [32]: Active; inhibition zone (IZ) [12]: inactive; inhibition zone (IZ) [13]: inactive; inhibition zone (IZ) [14]: inactive; inhibition zone (IZ) [15]: inactive; antibacterial activity (active/not active) [33]: Active |
| O=C1CC(Sc2ccc(O)cc2)N1S(=O)(=O)O (racemic) | inactive | 8 | 8 | 7 | inactive |  | inactive | inactive | inactive | inactive | inactive | 7 | inactive | < 15.6 | > 200 | < 15.6 | < 15.6 | < 15.6 | < 15.6 | > 500 | zone of inhibition at 10 µg/disc ([6]; read-out: IZ): 13 mm; zone of inhibition at 10 µg/disc [7]: 9 mm; zone of inhibition at 10 µg/disc [9]: 8 mm; zone of inhibition at 10 µg/disc [11]: 7 mm; zone of inhibition at 10 µg/disc [12]: 9 mm; zone of inhibition at 10 µg/disc [13]: 8 mm; zone of inhibition at 10 µg/disc ([14]; read-out: IZ): 9 mm; zone of inhibition at 10 µg/disc [15]: 7 mm |
